How the values were obtained:
GRP78 = experiment: Western blot, GRP78 expression; format: cell-based, human; settings: U87MG cells; 20 μM (PACMA31 1.0 μM), 24 hours
Summary of the method: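 Treated U87MG cells were lysed by sonication in Tris/NaCl/Triton X-100/SDS buffer (pH 7.4) and spun at 13,500×g, 4 °C, 10 min. Protein was quantified by BCA. 30 μg per lane ran on 10% gels and transferred to PVDF. Primary antibodies were applied overnight at 4 °C. Fluorescent secondaries were imaged.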

A172 cells [1] = experiment: Wound healing assay; format: cell-based, human; settings: 24 hours, BAP2 at 10 μM
Summary of the method: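 A172 cells were seeded at 50,000/well, grown overnight, then kept in serum-free DMEM for 24 h. A scratch was made and compounds added. Cells grew 24 h, until DMSO-control scratches closed, then were Giemsa-stained and imaged at 10X.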

PDI = PDI (Homo sapiens, UniProt P07237); experiment: PDI reductase assay after competition with N-acetyl cysteine; format: biochemical; settings: compound 40 μM; 0, 1, 2 or 5 mM NAC; listed as BAP2
Chain of PDI (P07237 18-508): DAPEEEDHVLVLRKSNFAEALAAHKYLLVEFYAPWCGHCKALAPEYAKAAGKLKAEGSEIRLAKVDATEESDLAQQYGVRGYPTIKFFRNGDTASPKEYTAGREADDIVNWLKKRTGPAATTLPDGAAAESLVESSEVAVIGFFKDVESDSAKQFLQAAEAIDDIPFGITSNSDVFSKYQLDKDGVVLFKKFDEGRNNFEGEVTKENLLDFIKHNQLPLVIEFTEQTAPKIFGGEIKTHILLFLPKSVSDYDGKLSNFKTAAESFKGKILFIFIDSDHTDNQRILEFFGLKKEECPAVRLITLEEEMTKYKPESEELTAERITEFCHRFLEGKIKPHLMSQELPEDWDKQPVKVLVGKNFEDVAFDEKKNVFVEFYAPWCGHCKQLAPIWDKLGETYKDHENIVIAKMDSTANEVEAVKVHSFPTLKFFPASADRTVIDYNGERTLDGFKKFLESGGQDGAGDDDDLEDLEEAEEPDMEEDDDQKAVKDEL
Summary of the method: (§1)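 N-terminal His-tagged human PDI was expressed in E. coli BL21(DE3) pLysS with 1 mM IPTG for 4 h at 37 °C. It was purified on Ni-NTA and dialyzed into 100 mM sodium phosphate, 2 mM EDTA, pH 7.0. PDI (0.4 μM) was preincubated 1 h with compound in phosphate/EDTA buffer with 8 μM DTT. DTT (500 μM) and bovine insulin (130 μM) were then added at room temperature. Aggregation was read at 620 nm. Percent activity came from the 0–80 min change, corrected for DTT alone.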

D54 cells = experiment: Clonogenic survival assay with ionizing radiation; format: cell-based; settings: 1 μM, 0-6 Gy
Summary of the method: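 D54 monolayer cells (37 °C, 5% CO2, mycoplasma-tested, STR-authenticated) were irradiated at 0, 1, 2, 4 or 6 Gy and plated immediately at 200, 200, 400, 600 and 1000 cells/well. Test compounds (1 μM), reference inhibitor (0.05 μM) or DMSO were added. After 10–12 days, colonies were stained with 0.1% crystal violet.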

GBM cell = experiment: Combination with As2O3, GBM cell proliferation; format: cell-based
b’ domain of PDI = b’ domain of PDI (Homo sapiens, UniProt P07237); experiment: ANS spectral scan; format: binding; settings: 5 μM PDI, 100 μM compound
Chain of b’ domain of PDI (P07237 18-508): as above
Summary of the method: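 Human PDI was preincubated with 100 μM compound or matching DMSO in TBS at 37 °C for 1 h. ANS was then added, followed by 20 min in the dark at 25 °C. Fluorescence spectrum: Ex 370 nm, Em 400–700 nm.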

A172 cells [2] = experiment: Transwell migration assay; format: cell-based, human; settings: 4 hours, 30 μM
Summary of the method: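 Treated A172 cells (1 x 10^5) were seeded into inserts with 8.0 µm PET membranes in serum-free medium. The lower well held DMEM with 10% FBS, and FBS-free wells served as control. After 4 h, cells were Giemsa-stained and 5 fields per well were imaged at 10X.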

C53S/C397S PDI = C53S/C397S PDI (Homo sapiens, UniProt P07237, C397S/C53S); experiment: Thermal shift assay, C53S/C397S PDI; format: binding; settings: 100 μM
Chain of C53S/C397S PDI (P07237 18-508 C53S/C397S): as the sequence (P07237 18-508) above, with C36S, C380S counted along it
Summary of the method: (§2)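 Purified PDI (wild-type, C53S/C397S or H256A; 0.5 mg/mL in 50 mM Tris, pH 7.0) was mixed with compound in DMSO and ROX dye. Samples were heated from 25 to 99 °C at 1 °C/min. Boltzmann melting temperature was compared with the 5% DMSO control.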

H256A PDI [3] = target: T1, H256A PDI (Homo sapiens, UniProt P07237, H256A); experiment: Thermal shift assay, H256A PDI; format: binding; settings: 100 μM
T1 sequence (P07237 18-508 H256A): as the sequence (P07237 18-508) above, with H239A counted along it
Summary of the method: as §2

H256A PDI [4] = target: T1, H256A PDI; experiment: PDI reductase assay, H256A mutant PDI; format: biochemical; settings: 10 μM
Summary of the method: as §1

wild-type PDI = wild-type PDI (Homo sapiens, UniProt P07237); experiment: Thermal shift assay, wild-type PDI; format: binding; settings: recombinant PDI, dose-dependent, up to 100 μM
Chain of wild-type PDI (P07237 18-508): as the sequence (P07237 18-508) above
Summary of the method: as §2

U87MG = experiment: MTT growth inhibition assay, U87MG; format: cell-based, human; settings: read-out: IC50, cytotoxicity U87MG, 72 hours, listed as 6 (BAP2)
Summary of the method: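 U87MG seeded at 5000 cells/well, incubated overnight at 37 °C and 5% CO2, then given test compound or vehicle for 72 h. MTT (3 mg/mL) was added for 4 h at 37 °C. Formazan was dissolved in DMSO with 15 min shaking at room temperature and read at 570 nm. Inhibition was calculated as [1-(At-Ab)/(Ac-Ab)]×100 against untreated and blank wells.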

SMILES: N#Cc1cccc(/C=C/C(=O)c2ccc(O)cc2)c1 [Compound 6, (E)-3-(3-(4-Hydroxyphenyl)-3-oxoprop-1-en-1-yl)benzonitrile]
- expression of GRP78 (GRP78): increase in expression of GRP78
- wound healing / cell migration (A172 cells [1]): inhibited wound healing
- activity after competition with N-acetyl cysteine (NAC) (PDI): unaffected by up to 5 mM NAC
- synergy with ionizing radiation (IR) (D54 cells): synergized with IR
- inhibition of GBM cell proliferation in combination with As2O3 (GBM cell): synergistically
- effect on ANS fluorescence (b’ domain of PDI): hindered the ability of ANS to fluoresce
- transwell migration (A172 cells [2]): inhibited migration
- stabilization (thermal shift) in the C53S/C397S mutant (C53S/C397S PDI): but not the C53S/C397S mutant
- stabilization (thermal shift) in the H256A mutant (H256A PDI [3]): abolished
- activity against H256A mutant PDI (H256A PDI [4]): abolished upon mutation
- increase of melting temperature (wild-type PDI): more than 1 °C
- IC50 (U87MG): 10.3 ± 2.3 µM

Source: paper PMC8276234 (Journal of medicinal chemistry, 2019)
